Laboratory results: ChEMBL document CHEMBL1144185, “Synthesis and SAR study of N-(4-hydroxy-3-(2-hydroxynaphthalene-1-yl)phenyl)-arylsulfonamides: heat shock protein 90 (Hsp90) inhibitors with submicromolar activity in an in vitro assay” (Bioorg Med Chem Lett, 2008)
The source made the active and inactive calls. No cut-off for these calls is given here.

Assays:
[1] = molecular target: T1, Heat shock protein HSP90 (Homo sapiens, UniProt P07900+P08238); experiment: Inhibition of Hsp90 in human SKBR3 cells assessed as interaction with Cy3b-conjugated geldanamycin upto 50 uM by FP assay; format: cell-based; details: SK-BR-3
How it was run: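 Fluorescence polarization binding assay measuring displacement of fluorescently labeled geldanamycin from the Hsp90 ATP-binding site. Compounds were tested up to a maximum of 50 µM.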

[2] = molecular target: T1, Heat shock protein HSP90; experiment: Inhibition of Hsp90 in human SKBR3 cells assessed as interaction with Cy3b-conjugated geldanamycin by FP assay; format: cell-based; details: sk-br-3
[3] = test system: SK-BR-3; experiment: cells; details: Homo sapiens, SK-BR-3, 72 h
[4] = molecular target: T1, Heat shock protein HSP90; experiment: Inhibition of Hsp90 in human SKBR3 cells assessed as Her2 degradation after 24 hrs by Western blot; format: cell-based; details: sk-br-3

## Cc1ccc(S(=O)(=O)Nc2ccc(N)c(-c3ccccc3O)c2)cc1
[1]
  Activity: inactive

## Nc1ccc(NS(=O)(=O)c2cc(Cl)ccc2Cl)cc1-c1ccccc1O
[1]
  Activity: inactive

## Nc1cccc(S(=O)(=O)Nc2ccc(F)c(-c3c(O)ccc4c3OCO4)c2)c1
[1]
  Activity: inactive

## O=C(O)c1cccc(S(=O)(=O)Nc2ccc(F)c(-c3c(O)ccc4c3OCO4)c2)c1
[1]
  Activity: inactive

## N#Cc1cc(S(=O)(=O)Nc2ccc(F)c(-c3c(O)ccc4c3OCO4)c2)ccc1F
[2]
  IC50: 27 µM

## O=S(=O)(Nc1ccc(O)c(-c2ccccc2O)c1)c1cc(Cl)ccc1Cl
[2]
  IC50: 19.4 µM

## O=[N+]([O-])c1ccccc1S(=O)(=O)Nc1ccc(F)c(-c2c(O)ccc3c2OCO3)c1
[1]
  Activity: inactive

## Nc1ccc(NS(=O)(=O)c2cc(Cl)ccc2Cl)cc1-c1c(O)ccc2ccccc12
[2]
  IC50: 9.4 µM

## N#Cc1cc(S(=O)(=O)Nc2ccccc2-c2c(O)ccc3c2OCO3)ccc1F
[1]
  Activity: inactive

## Cc1ccc(S(=O)(=O)Nc2ccc(F)c(-c3c(O)ccc4c3OCO4)c2)cc1
[2]
  IC50: 28 µM

## Nc1ccc(NS(=O)(=O)c2ccccc2)cc1-c1c(O)ccc2ccccc12
[1]
  Activity: inactive

## Nc1ccccc1S(=O)(=O)Nc1ccc(F)c(-c2c(O)ccc3c2OCO3)c1
[1]
  Activity: inactive

## O=S(=O)(Nc1ccc(F)c(-c2c(O)ccc3c2OCO3)c1)c1ccc(F)cc1
[1]
  Activity: inactive

## N#Cc1ccccc1S(=O)(=O)Nc1ccc(O)c(-c2c(O)ccc3ccccc23)c1
[2]
  IC50: 4.5 µM

## COc1ccc(S(=O)(=O)Nc2ccc(O)c(-c3c(O)ccc4ccccc34)c2)c(OC)c1
[2]
  IC50: 2.5 µM

## O=[N+]([O-])c1ccccc1S(=O)(=O)Nc1ccc(O)c(-c2ccccc2O)c1
[1]
  Activity: inactive

## COc1ccc(S(=O)(=O)Nc2ccc(N)c(-c3c(O)ccc4ccccc34)c2)c(OC)c1
[2]
  IC50: 25 µM

## N#Cc1cc(S(=O)(=O)Nc2cccc(-c3c(O)ccc4c3OCO4)c2)ccc1F
[1]
  Activity: inactive

## O=S(=O)(Nc1ccc(O)c(-c2c(O)ccc3c2OCO3)c1)c1cc(Cl)ccc1Cl
[3]
  IC50: 4.4 µM
[2]
  IC50: 1.7 µM

## COc1ccc2c(c1-c1cc(NS(=O)(=O)c3cccc(N)c3)ccc1N)OCO2
[1]
  Activity: inactive

## O=[N+]([O-])c1cc(S(=O)(=O)Nc2ccc(F)c(-c3c(O)ccc4c3OCO4)c2)ccc1Cl
[2]
  IC50: 26 µM

## COc1ccc2c(c1-c1cc(NS(=O)(=O)c3cc(Cl)ccc3Cl)ccc1N)OCO2
[1]
  Activity: inactive

## COc1ccc2c(c1-c1cc(NS(=O)(=O)c3ccc(C)cc3)ccc1N)OCO2
[1]
  Activity: inactive

## O=S(=O)(Nc1ccccc1-c1c(O)ccc2c1OCO2)c1cc(Cl)ccc1Cl
[1]
  Activity: inactive

## COc1ccc(S(=O)(=O)Nc2ccc(O)c(-c3ccccc3O)c2)cc1OC
[1]
  Activity: inactive

## COc1ccc2c(c1-c1cc(NS(=O)(=O)c3ccccc3N)ccc1N)OCO2
[1]
  Activity: inactive

## COc1ccc2c(c1-c1cc(NS(=O)(=O)c3cccc([N+](=O)[O-])c3)ccc1N)OCO2
[1]
  Activity: inactive

## Nc1cccc(S(=O)(=O)Nc2ccc(O)c(-c3ccccc3O)c2)c1
[1]
  Activity: inactive

## O=S(=O)(Nc1cccc(-c2c(O)ccc3c2OCO3)c1)c1ccc(F)cc1
[2]
  IC50: 19.6 µM

## O=C(O)c1ccc(S(=O)(=O)Nc2ccccc2-c2c(O)ccc3c2OCO3)cc1
[1]
  Activity: inactive

## O=[N+]([O-])c1cccc(S(=O)(=O)Nc2ccc(O)c(-c3ccccc3O)c2)c1
[1]
  Activity: inactive

## O=S(=O)(Nc1ccc(O)c(-c2c(O)ccc3ccccc23)c1)c1ccccc1
[2]
  IC50: 4.5 µM

## Cc1ccc(S(=O)(=O)Nc2ccc(O)c(-c3ccccc3O)c2)cc1
[1]
  Activity: inactive

## COc1cc(O)ccc1S(=O)(=O)Nc1ccc(O)c(-c2c(O)ccc3ccccc23)c1
[2]
  IC50: 1.3 µM

## COc1ccc(O)c(O)c1-c1cc(NS(=O)(=O)c2cc(Cl)ccc2Cl)ccc1N
[3]
  IC50: 6 µM
[2]
  IC50: 0.55 µM
[4]
  IC50: 20 µM

## O=S(=O)(Nc1ccc(O)c(-c2c(O)ccc3ccccc23)c1)c1ccc(O)cc1O
[3]
  IC50: > 50 µM
[2]
  IC50: 1.8 µM

## Nc1ccccc1S(=O)(=O)Nc1ccc(O)c(-c2ccccc2O)c1
[1]
  Activity: inactive

## O=[N+]([O-])c1cccc(S(=O)(=O)Nc2ccc(F)c(-c3c(O)ccc4c3OCO4)c2)c1
[1]
  Activity: inactive

## COc1ccc(S(=O)(=O)Nc2ccc(N)c(-c3ccccc3O)c2)cc1OC
[1]
  Activity: inactive

## O=S(=O)(Nc1ccc(O)c(-c2c(O)ccc3ccccc23)c1)c1cc(Cl)ccc1Cl
[3]
  IC50: 6 µM

## COc1ccc(S(=O)(=O)Nc2ccc(N)c(-c3c(OC)ccc4c3OCO4)c2)cc1OC
[1]
  Activity: inactive

## Cc1ccc(S(=O)(=O)Nc2cccc(-c3c(O)ccc4c3OCO4)c2)cc1
[2]
  IC50: 31.3 µM

## Nc1ccc(NS(=O)(=O)c2ccc(O)cc2O)cc1-c1c(O)ccc2ccccc12
[2]
  IC50: 9.5 µM

## COc1ccc2c(c1-c1cc(NS(=O)(=O)c3ccccc3[N+](=O)[O-])ccc1N)OCO2
[1]
  Activity: inactive

## O=S(=O)(Nc1cccc(-c2c(O)ccc3c2OCO3)c1)c1cc(Cl)ccc1Cl
[2]
  IC50: 14.5 µM
